Only some compounds are listed: those with a hit (about 2.2% of all), similar ones and a draw of the others.
Neddylation inh = inhibitors of cullin neddylation, primary screen, biochemical, TR-FRET, uHTS, NAE and Ubc12 | NEDD8-conjugating enzyme Ubc12 (Homo sapiens) + NEDD8-activating enzyme E1 regulatory … | inhibition, % at 25 µM | hit rate 0.58% among 360,000 | AID 651699, 2012; in the data active means inhibition above about 36%
Target sequence (P61081 whole entry, looked up): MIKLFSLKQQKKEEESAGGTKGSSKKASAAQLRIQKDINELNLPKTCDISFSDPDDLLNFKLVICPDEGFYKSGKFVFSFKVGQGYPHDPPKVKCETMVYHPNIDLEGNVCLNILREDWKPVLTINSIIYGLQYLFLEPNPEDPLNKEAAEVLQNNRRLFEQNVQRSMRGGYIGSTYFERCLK
Target sequence (Q13564 whole entry, looked up): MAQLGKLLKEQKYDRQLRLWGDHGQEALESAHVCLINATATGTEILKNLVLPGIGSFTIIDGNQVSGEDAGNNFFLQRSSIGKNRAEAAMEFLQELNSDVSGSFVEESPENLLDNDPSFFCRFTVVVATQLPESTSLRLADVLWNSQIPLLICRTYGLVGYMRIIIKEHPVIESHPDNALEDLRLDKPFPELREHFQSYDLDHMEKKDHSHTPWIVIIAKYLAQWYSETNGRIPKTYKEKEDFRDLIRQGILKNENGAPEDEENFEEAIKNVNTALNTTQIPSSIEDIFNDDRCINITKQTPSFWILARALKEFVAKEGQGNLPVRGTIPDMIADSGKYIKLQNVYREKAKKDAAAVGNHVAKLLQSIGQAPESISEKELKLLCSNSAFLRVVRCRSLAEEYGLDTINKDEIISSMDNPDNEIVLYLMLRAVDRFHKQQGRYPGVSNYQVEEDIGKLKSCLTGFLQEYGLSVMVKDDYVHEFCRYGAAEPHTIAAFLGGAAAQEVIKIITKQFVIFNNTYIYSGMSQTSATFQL
PfG6PD inh = PfG6PD enzyme inhibitors, primary screen, biochemical, fluorescence intensity, uHTS | glucose-6-phosphate dehydrogenase-6-phosphogluconolactonase (Plasmodium falciparum 3D7) | PfGluPho enzyme, NADPH resazurin-diaphorase fluorescence | inhibition, % at 20 µM | hit rate 0.78% among 350,000;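 active means inhibition reaching at least a set limit at 20 µM in the primary screen, cut at about 59% in these data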
HKDC1 inh = HKDC1 hexokinase inhibitors, primary screen, biochemical, fluorescence, uHTS. hit rate 0.16% among 340,000. inhibition, % at 20 µM. recombinant HKDC1, G6PDH/diaphorase resazurin coupled fluorescence. AID 493160, 2011. Q2TB90;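 active means inhibition above about 35% when tested at 20 µM, limit read from the data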
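Material – in-house recombinant HK5 (HKDC1) enzyme · Quantity – HKDC1 at 5 µg/mL · Buffer or medium – pH 8.0 Tris buffer with 10 mM MgCl2 · Reagent – glucose with 1 mM ATP · Dosing – single 20 µM dose · Times – reaction time 90 min, room temperature, protected from light · Technique – resorufin fluorescence at 613 nm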
M18AAP inhibitor = PfM18AAP inhibitors, malaria aminopeptidase, primary screen, biochemical, QFRET, recombinant enzyme; M18 aspartyl aminopeptidase (Plasmodium falciparum 3D7); H-Glu-NHMec fluorogenic cleavage; inhibition, % at 7.35 µM; hit rate 1.2% among 290,000; AID 1822, 2009;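 active means inhibition above the campaign mean inhibition over all tested compounds plus 3 SD, cut at about 28% in these data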
Hits are given with their value; 0 = inactive; - = no result shown.

SMILES | Neddylation inh | PfG6PD inh | HKDC1 inh | M18AAP inhibitor
CCCCCCCCN1C(=O)[C@H](CC(=O)N2CCC(c3ccccc3)CC2)C[C@@]2(C(=O)OC)CC(C)(C)CC=C12 | 0 | - | - | -
NNc1nc2c(-c3ccc(F)cc3)nnn2c2ccccc12 | 0 | 0 | 0 | 30
COc1ccc(OC)c(C2C(C#N)=C(N)Oc3cc(N)ccc32)c1 (stereo unspecified) | 0 | 0 | 0 | 0
Cc1ccccc1CSc1nc2[nH]ncc2c(=O)[nH]1 | 0 | 0 | 0 | 31
O=C1OCC2=C1C(c1ccc(F)cc1)c1cc3c(cc1N2)OCO3 (stereo unspecified) | 42 | 0 | 0 | 0
COCCN1Cc2cccc(C(=O)NCc3ccc4c(c3)OCO4)c2C1=O | 0 | 0 | 0 | 29
Cc1sc2ncnc(N/N=C/c3ccccc3O)c2c1C | 50 | 0 | 0 | 0
C=CCOc1ccc2c(CC)cc(=O)oc2c1C | 42 | 0 | 0 | 0
CC1(OC(=O)C2CCCC2)C(=O)C=C2C=C(c3ccsc3)N(Cc3ccco3)C=C2C1=O (stereo unspecified) | 0 | 0 | 0 | -
Cc1cc([N+](=O)[O-])c2ccccc2c1NS(=O)(=O)c1ccccc1 | 0 | 0 | 0 | -
O=S(=O)(c1ccc(NC(=S)NCCc2ccccc2)cc1)N1CCOCC1 | 0 | 0 | 0 | 0
COc1ccc(S(=O)(=O)N[C@@H](CSCc2ccccc2)C(=O)O)cc1 | 0 | 0 | 0 | 0
COc1ccccc1NC(=O)C(C)OC(=O)C1CCN(S(=O)(=O)c2ccccc2C(F)(F)F)CC1 (stereo unspecified) | 0 | 0 | 0 | -
N#CC(C#SN)=C1CCCCC1 | 0 | 0 | 0 | 30
COc1ccccc1C(=O)NCCC(=O)N1CCCC(C(F)(F)F)C1 (stereo unspecified) | 0 | 0 | 0 | 0
COc1cc(/C=C(\NC(=O)c2ccccc2)C(=O)NC(C(=O)O)c2ccccc2)cc(OC)c1OC (stereo unspecified) | 0 | 0 | 0 | 0
Cc1cccc2nc3ccccc3cc12 | 39 | 0 | 0 | -
CC(=O)c1c(O)cc(C)n(-c2ccc(F)cc2)c1=O | 0 | 0 | 0 | 0
Cc1ccc(S(=O)(=O)N(C)C)cc1NC(=S)Nc1cccc2ccccc12 | 0 | 61 | 0 | 0
O=c1[nH]c2ccccc2nc1/C=C/c1ccccc1 | 42 | 0 | 0 | 0
Cc1cccc(C)c1OCC(=O)Nc1ccc2c(c1)C(=O)NC2=O | 0 | 0 | 0 | 0
CCOc1ccc(/C=C2\SC(=S)N(N3C(=O)C4CC4C3=O)C2=O)cc1 (stereo unspecified) | 0 | 0 | 0 | 31
COc1cc2ccccc2cc1C(=O)OCC(=O)N(C)c1c(N)n(Cc2ccccc2)c(=O)[nH]c1=O | 49 | 0 | 0 | -
CC(C)CCNC(=O)c1cn(CC(C)C)c(=O)c2c1c1ccccc1n2C | 0 | 0 | 0 | 0
Oc1ccccc1C(=S)N1CCN(c2cccc(Cl)c2)CC1 | 0 | 0 | 0 | 30
SMILES | Neddylation inh | PfG6PD inh | HKDC1 inh | M18AAP inhibitor
CCN(CC1CCCO1)C(=O)c1cc(COc2cc(C)c(Cl)c(C)c2)on1 (stereo unspecified) | 0 | 0 | 0 | 0
COc1ccccc1N(CCC#N)C(=O)COC(=O)CCC(=O)c1ccc(F)cc1 | 0 | 0 | 0 | -
CN(C)c1ccc(CC2C(=O)Nc3ccccc32)cc1 (stereo unspecified) | 0 | 83 | 0 | 31
CC1=NN(c2ccccc2)C(=O)C1C=Nc1ccc(N(C)C)cc1 (stereo unspecified) | 0 | 0 | 0 | 31
O=C1c2ccccc2-c2n[nH]c3cccc1c23 | 42.2 | 0 | 0 | -
O=C(/C=C/c1ccc([N+](=O)[O-])cc1)N(c1ccccn1)C1CCCCC1 | 0 | 0 | 0 | 43
CCOC(=O)CCSc1cc(C)c2ccccc2n1 | 0 | 0 | 0 | 0
O=C1CN=CN=CN1c1ccc(Cl)cc1Cl | 0 | 0 | 0 | 40
O=C(COC(=O)CC1CCS(=O)(=O)C1)Nc1ccc(F)cc1 (stereo unspecified) | 0 | 0 | 0 | -
CC(=O)/C(=N/Nc1ccc(Br)cc1)N1CCCc2ccccc21 | 0 | 0 | 0 | 0
CN(C)C1(CN=Cc2cc(Cl)cc([N+](=O)[O-])c2O)CCCCC1 | 0 | 0 | 0 | 30
CCN(C(=O)COC(=O)c1cc2ccccc2cc1OC)c1c(N)n(Cc2ccccc2)c(=O)[nH]c1=O | 56 | 0 | 0 | -
CCOc1ccc2oc(C(=O)OCC(=O)N3CCCC(C)C3)c(C)c2c1 (stereo unspecified) | 60 | 0 | 0 | -
Cc1onc(-c2ccccc2Cl)c1C(=O)Nc1ncn[nH]1 | 0 | 0 | 0 | 54
CCc1noc(C)c1C(=O)N(C)CC(=O)Nc1ccc(OC)cc1 | 0 | 0 | 0 | -
O=C(/C=C/c1ccco1)NC(=S)Nc1ccc(C(=O)O)cc1 | 0 | 0 | 0 | 29
CCn1c(SCC(=O)c2c(N)n(C3CC3)c(=O)[nH]c2=O)nnc1-c1ccccc1OC | 0 | 0 | 0 | -
CN(CC(=O)Nc1ccc(F)cc1)C(=O)c1ccc(OCc2ccccc2)cc1 | 0 | 0 | 0 | -
Nc1c(NCc2ccccc2)c2ccccc2oc1=O | 0 | 0 | 0 | 30
Cc1ccccc1N1CCN(C(=O)NCc2cccc(Cl)c2)CC1 | 0 | 0 | 0 | 0
CC1(c2ccc(OC(F)F)cc2)NC(=O)N(CC(=O)NCCC2=CCCCC2)C1=O (stereo unspecified) | 0 | 0 | 0 | -
COc1cccc(CNC(=O)COC(=O)CCS(=O)(=O)c2ccc(C)cc2)c1 | 0 | 0 | 0 | -
S=c1nc(-c2ccccc2)[nH]n1-c1ccccc1 | 0 | 0 | 0 | 0
COC(=O)CCC(=O)OC1(C)C(=O)C2=CN(CCCCO)C(c3ccc(OC)cc3)=CC2=C(Br)C1=O (stereo unspecified) | - | - | - | 0
C[C@@H]1CN([C@@H](C)CO)C(=O)c2cc(NC(=O)CCN3CCOCC3)ccc2O[C@@H]1CN(C)C(=O)Nc1ccccc1 | 0 | 0 | 0 | -
SMILES | Neddylation inh | PfG6PD inh | HKDC1 inh | M18AAP inhibitor
COc1ccc(N/C(=N/c2nc(C)cc(C)n2)NC(=O)c2ccccc2)cc1 | 0 | 0 | 0 | 0
COc1ccc(S(=O)(=O)Nc2ccccc2C(=O)NCc2cccnc2)cc1C | 40 | 0 | 0 | 0
O=C(O)CCC(=O)N1N=C(c2cccs2)CC1c1cn(-c2ccccc2)nc1-c1ccccc1 (stereo unspecified) | 40.4 | 0 | 0 | 0
COc1ccc(CN2CCNC(=O)C2CC(=O)NCC2CCOCC2)cc1C (stereo unspecified) | 0 | 0 | 0 | 0
COc1ccc(-c2cn3c(C)c(C(=O)Nc4cccc(C)n4)sc3n2)cc1 | 0 | 62 | 0 | 0
CN(C)S(=O)(=O)c1cccc(N=C2SCCN2Cc2ccccc2)c1 | 0 | 0 | 0 | 0
CCOC(=O)c1ccccc1NC(=O)COC(=O)CCC1CCCC1 | 0 | 0 | 0 | -
O=C(Nc1ccc(C(=O)O)cc1)/C(=C\c1ccco1)NC(=O)c1ccccc1 | 0 | 0 | 0 | 0
COC(=O)C1=C(C)NC2=C(C(=O)C(C(=O)OC)C(c3ccc(OC)cc3)C2)C1c1ccccn1 (stereo unspecified) | 48.8 | 0 | 0 | 0
CCOc1ccc(-c2nc3scc(-c4cccs4)c3c(=O)[nH]2)cc1 | 40.4 | 0 | 0 | 0
NS(=O)(=O)c1cccc(NC(=O)COC(=O)CN2C(=O)c3ccccc3C2=O)c1 | 0 | 0 | 0 | -
COc1cccc(C(=O)NNC2=CC(=O)CC(C)(C)C2)c1 | 0 | 0 | 0 | 31
O=C(NCc1ccccc1)c1cc[n+]([O-])cc1 | 0 | 0 | 0 | 0
